Several values for one entry are separate records, joined by “and”; a condition that tells them apart may be missing. Equal entries are not always repeated. Entries after “also recorded” stand apart in the source; their conditions may differ. Where two headings read alike, the source gives them in different places. Marks after values point to notes of the source that are not given here.

As usually defined, the CL/F is clearance divided by bioavailability, as obtained after extravascular dosing. By Vd is commonly meant a proportionality between amount in the body and measured concentration, not a real space. As usually defined, the clearance is the rate of elimination divided by the concentration. Low readings indicate a low capacity for elimination, high ones a high capacity for elimination. What is called half-life is the time needed for the level to fall by half in the phase considered. Read a high half-life as slow loss. Broadly, the AUC(0-inf) is total exposure, with the tail of the curve extrapolated. A higher AUC(0-inf) goes with more exposure. A word on the AUC(0-t): it is exposure summed from dosing to a finite time, without extrapolation to infinity. A high value points to more exposure. What is called Vd/F is the apparent distribution volume after extravascular dosing.

Data set [1] is classed as in vivo, human. Particulars: for AUCinf(dn), adjusted least squares geometric mean: N = 8, mixed-effects model; for t1/2 / half-life: arithmetic mean ± SD. In a few lines: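 In period 1, after an overnight fast of at least 8 h, subjects received 15 mg oral unlabeled drug. A 100 μg 14C i.v. microdose (~400 nCi) was infused over ~5 min, ending 1 h post oral dose. Plasma 14C drug was measured by HPLC-AMS and unlabeled drug by HPLC-MS/MS (LLOQ 0.5 ng/mL). Noncompartmental AUClast used linear-log trapezoids and AUCinf = AUClast + Clast*/kel, normalized to the actual dose. F = ratio of adjusted geometric means, from a mixed-effects model on ln AUCinf with 90% CI.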

Data set [2] is classed as in vivo, human. Particulars: for 14C_Total(dn) (14C_Total in dpm/radioactivity dose in dpm), geometric mean: N = 6; for 14C-Total urinary excretion: mean (%CV). In a few lines: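 Period 1 was the i.v. 14C microdose. In period 2, after at least 11 days washout and a fast of at least 8 h, subjects took 15 mg oral unlabeled drug (three 5-mg tablets), then a 100 μg oral 14C solution (~400 nCi) with ~240 mL water. Urine 0–96 h was assayed for 14C by AMS, summed as concentration × volume, then normalized to the administered dpm. That dose came from LSC of the solution and syringe weight. Fa = oral/i.v. geometric mean ratio, plus a mixed-effects model using all data.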

Data set [3] is described as follows: Safety and tolerability assessments in the microtracer study. It counts as in vivo, human. Particulars: for Adverse events: N = 8. In a few lines: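 Eight healthy adult men, fasted at least 8 h overnight, received the test compound orally plus an i.v. 14C microtracer (period 1), then oral unlabeled drug plus oral 14C microtracer (period 2). Monitoring covered adverse events, vital signs, ECGs and laboratory tests from screening through the study. A telephone follow-up for adverse events was made 14 ± 3 days after the last dose.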

The conditions of data set [4]: dose range of 0.5–300 mg, fasting state; cited from earlier work.
For data set [5] the following is noted: cited from earlier work.
The conditions of data set [6]: rats; cited from earlier work.
The conditions of data set [7]: dogs; cited from earlier work.
Data set [8] has as its system Caco‐2 cells. The conditions noted are these: cited from earlier work.
For data set [9] the following is noted: ref data on file; cited from earlier work.
The mark [10] stands for this setting: 15 mg oral unlabeled, dose-normalized to 1 mg, geometric mean (geometric %CV).
[11] abbreviates: 100 μg i.v. 14C, geometric mean (geometric %CV).

Regarding `CCOc1ccc(Cc2cc([C@]34OC[C@](CO)(O3)[C@@H](O)[C@H](O)[C@H]4O)ccc2Cl)cc1` [ertugliflozin], the “AUCinf(dn), adjusted least squares geometric mean” value in data set [1] (15 mg oral unlabeled (Test)) is recorded as 93.16 ng·h/mL/mg. For the same compound, the “Time quantifiable in plasma postdose” value in [1] (15 mg oral unlabeled, HPLC-MS/MS, LLOQ 0.5 ng/mL) is recorded as 72 h. Besides, the t1/2 in data set [1] (15 mg oral unlabeled, listed as Unlabeled ertugliflozin) stood at 14.04 ± 2.17 h. In addition, in data set [1] (setting [10]), the “AUCinf(dn)” value is on record as 93.16 (13) ng·h/mL/mg and the “Cmax(dn)” value is 17.09 (14) ng/mL/mg. In [1] (15 mg oral unlabeled, geometric mean (geometric %CV)), this compound displayed a CL/F of 178.7 mL/min. Moreover, the Permeability classification entry in data set [1] (based on F and Fa ∼100%) is “highly permeable”. In data set [1] (human, plasma, iv, 100 ug), this compound registered a Vd of 85.5 L and a clearance of 187 mL/min. Moreover, in data set [1] (human, plasma, iv, 100 ug, t1/2, 100 μg i.v. 14C), the half-life is 8.1 h. In data set [1] (human, plasma, po, 15 mg), this compound had an AUC(0-inf) of 1400 ng·h/mL, an AUC(0-t) of 1380 ng·h/mL, a Cmax of 256 ng/mL and a Vd/F of 215 L. This compound showed a half-life in data set [1] (human, plasma, po, 15 mg, t1/2, 15 mg oral unlabeled) of 14 h. Further, the “Absolute oral bioavailability F: Ratio (Test/Reference) of adjusted means” value in [1] (oral 15 mg vs i.v. 14C 100 μg, fasted, N = 8) is 105% and 104.73%. Also, in [2] (all available data (N = 8 oral; N = 6 i.v.)), the “Fraction absorbed Fa: geometric mean ratio (90% CI), mixed-effects model” value is 110%. In [2] (fasted conditions), the Oral absorption entry is “complete; also recorded: completely absorbed”. For the same compound, the “14C_Total(dn) (14C_Total in dpm/radioactivity dose in dpm), geometric mean” value in [2] (oral (Test, period 2), urine 0–96 h) came out at 0.432. Moreover, in [2] (six subjects with complete urine data for both treatments, fasted), the “Fraction absorbed Fa: ratio (Test/Reference) of geometric means” value is 111% and 110.71%. Further, the Tolerability entry in data set [3] (following i.v. and oral administration, healthy men) is reported as “well tolerated”. Further, the Adverse events entry in [3] (period 1 (i.v. administration)) is “Three subjects experienced three AEs (back pain and two episodes of headache)”. In addition, the Adverse events entry in data set [3] (period 2 (oral administration)) is reported as “one subject experienced one AE (nasal congestion)”. The “Dose proportionality in exposure (AUC and Cmax)” value in data set [4] is reported as “dose proportionality in exposure”. Also, the Principal biotransformation pathway result in [5] (humans) is recorded as “glucuronidation”. Further, the “Renal excretion of unchanged ertugliflozin” value in [5] (single 25-mg oral 14C dose, healthy male subjects) is 1.5%. The “Human fraction of dose absorbed (Fa) from mean urinary 14C recovery” value in data set [5] (single 25-mg oral 14C dose) is on record as “at least 50%”. In addition, in data set [6], the “Estimated Fa” value is given as approximately 75%. Also, the “Estimated Fa” value in [7] was approximately 100%. Besides, the BA/AB ratio in data set [8] (Caco-2) is on record as 2.1. For the same compound, in data set [8] (apical (A) to basolateral (B) direction), the Permeability coefficient was 4.1 ×10⁻⁶ cm/s. In data set [9], the Solubility classification result is “highly soluble” and the “Solubility of 15 mg in 250 mL aqueous media” value is “completely soluble”.
For ^14C‐ertugliflozin, the “AUCinf(dn), adjusted least squares geometric mean” value in data set [1] (100 μg i.v. 14C (Reference)) is listed as 88.96 ng·h/mL/mg. Also, in data set [1] (100 μg i.v. 14C microdose, period 1, N = 8, geometric mean (geometric %CV)), the AUCinf was 8.477 (15) ng·h/mL. The “Time quantifiable in plasma postdose” value in data set [1] (100 μg i.v. 14C microdose, HPLC-AMS, LLOQ 20.4 pg/mL) is given as approximately 24 h. In addition, in data set [1] (100 μg i.v. 14C, 5-min infusion, relative to infusion start, median (range)), the Tmax was 0.083 (0.083–0.100) h. The compound also gave a t1/2 in data set [1] (100 μg i.v. 14C) of 8.098 ± 2.248 h. Besides, the “Cmax(dn)” value in data set [1] (100 μg i.v. 14C, dose-normalized to 1 mg, geometric mean (geometric %CV)) is recorded as 89.34 ^b (32) ng/mL/mg. Besides, in [1] (setting [11]), the AUClast is 7.859 (14) ng·h/mL, the CL is reported as 187.2 (15) mL/min, the Cmax is reported as 8.514 (32) ng/mL and the Vss is listed as 85.53 (15) L. For the same compound, in [2] (i.v. 100 μg 14C (Reference, period 1), urine), the “14C_Total(dn) (14C_Total in dpm/radioactivity dose in dpm), geometric mean” value is listed as 0.390. Moreover, in [2] (i.v. 100 μg 14C, period 1, N = 6), the 14C-Total urinary excretion was 319,000 (19) dpm and 319,000 dpm. For the same compound, the “Total 14C in urine as percent of administered dose (% 14C_Total)” value in data set [2] (i.v. administration) worked out at 39%. For the same compound, in data set [2] (oral 100 μg 14C, period 2, N = 8), the 14C-Total urinary excretion is 320,400 (10) dpm and 320,400 dpm. Besides, the “Total 14C in urine as percent of administered dose (% 14C_Total)” value in [2] (oral administration) came to 44%.

(Values after publication PMC6039199 (Clinical and Translational Science, 2018).)
